Source: ChEMBL document CHEMBL1137151, “Novel factor Xa inhibitors based on a 2-carboxyindole scaffold: SAR of P4 substituents in combination with a neutral P1 ligand” (Bioorg Med Chem Lett, 2004)

Columns and labels:
Coagulation factor X = Coagulation factor X (Homo sapiens, UniProt P00742); experiment: Inhibitory activity against serine protease factor Xa
Prothrombin [1] = molecular target: T1, Prothrombin (Homo sapiens, UniProt P00734); experiment: Inhibitory activity against coagulation factor II (thrombin)
Trypsin = Trypsin (Homo sapiens, UniProt P07477+P07478+P35030); experiment: Inhibitory activity against coagulation factor trypsin; assay type: protein assay
[2] = molecular target: Tissue-type plasminogen activator (Homo sapiens, UniProt P00750); experiment: Inhibitory activity against human tissue plasminogen activator
Chain of Tissue-type plasminogen activator (P00750 whole entry): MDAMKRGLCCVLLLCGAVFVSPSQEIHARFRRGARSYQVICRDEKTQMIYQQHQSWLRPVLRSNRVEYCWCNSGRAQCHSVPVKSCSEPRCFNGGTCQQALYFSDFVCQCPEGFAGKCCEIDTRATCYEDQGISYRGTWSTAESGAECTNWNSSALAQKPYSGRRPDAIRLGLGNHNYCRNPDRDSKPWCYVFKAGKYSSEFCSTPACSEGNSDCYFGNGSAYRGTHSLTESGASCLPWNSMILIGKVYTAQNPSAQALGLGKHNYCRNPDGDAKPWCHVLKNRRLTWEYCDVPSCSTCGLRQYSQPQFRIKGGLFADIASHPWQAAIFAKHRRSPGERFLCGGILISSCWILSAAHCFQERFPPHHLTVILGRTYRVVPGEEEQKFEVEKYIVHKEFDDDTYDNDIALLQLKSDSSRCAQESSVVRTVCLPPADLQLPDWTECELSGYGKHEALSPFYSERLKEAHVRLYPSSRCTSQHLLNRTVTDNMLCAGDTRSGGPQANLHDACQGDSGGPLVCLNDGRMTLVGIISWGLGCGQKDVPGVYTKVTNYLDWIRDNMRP

Prothrombin [3] = molecular target: T1, Prothrombin; experiment: Concentration required to double plasma clotting prothrombin time; assay type: functional, cell-free
Method in brief: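 Standard plasma coagulation assays, APTT and PT respectively. The value is the inhibitor concentration that doubles plasma clotting time.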

Prothrombin [4] = molecular target: T1, Prothrombin; experiment: Inhibitory concentration in dilute prothrombin time assay; assay type: functional
Method in brief: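 Dilute prothrombin time assay, run as PT with diluted thromboplastin reagent. The value is the inhibitor concentration giving 50% inhibition of dPT.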

Chain of Coagulation factor X (P00742 41-179 limits assumed): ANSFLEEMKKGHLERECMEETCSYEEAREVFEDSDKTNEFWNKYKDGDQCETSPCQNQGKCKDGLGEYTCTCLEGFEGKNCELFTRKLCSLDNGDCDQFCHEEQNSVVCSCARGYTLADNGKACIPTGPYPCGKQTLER
Chain of Coagulation factor X (P00742 235-488 limits assumed): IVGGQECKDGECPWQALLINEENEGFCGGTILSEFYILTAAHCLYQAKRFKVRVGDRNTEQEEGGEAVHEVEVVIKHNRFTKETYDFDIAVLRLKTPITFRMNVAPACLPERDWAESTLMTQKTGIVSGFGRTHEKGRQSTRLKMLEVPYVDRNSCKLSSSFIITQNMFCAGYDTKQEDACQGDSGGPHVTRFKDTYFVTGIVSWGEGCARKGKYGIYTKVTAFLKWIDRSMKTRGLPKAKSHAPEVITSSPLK

Ki (Coagulation factor X) [µM]	Ki (Prothrombin [1]) [µM]	Ki (Trypsin) [µM]	Ki [2] [µM]	Concentration (Prothrombin [3]) [µM]	IC50 (Prothrombin [4]) [µM]	SMILES
0.225						CC(C)N1CC(NC(=O)c2cc3ccccc3n2Cc2cc(-c3ccc(Cl)s3)on2)C1
0.071						O=C(NC1CCN(C2CCCC2)CC1)c1cc2ccccc2n1Cc1cc(-c2ccc(Cl)s2)on1
0.161						CC(C)N1CCC(CNC(=O)c2cc3ccccc3n2Cc2cc(-c3ccc(Cl)s3)on2)CC1
2.9						O=C(c1cc2ccccc2n1Cc1cc(-c2ccc(Cl)s2)on1)N1CCC(Oc2ccncc2)CC1
	2.76	> 100	> 100	5.41	0.42	CC(C)N1CCC(NC(=O)c2cc3ccccc3n2Cc2cc(-c3ccc(Cl)s3)on2)CC1
0.125						CS(=O)(=O)N1CCC(NC(=O)c2cc3ccccc3n2Cc2cc(-c3ccc(Cl)s3)on2)CC1
	8.22	> 100	> 100	19.6	1.79	O=C(NC1CCN(C2CC2)CC1)c1cc2ccccc2n1Cc1cc(-c2ccc(Cl)s2)on1
	> 10	> 100	> 100	13.7	0.62	CC(C)N1CC[C@@H](NC(=O)c2cc3ccccc3n2Cc2cc(-c3ccc(Cl)s3)on2)C1
0.839						CC(C)N1CC(CNC(=O)c2cc3ccccc3n2Cc2cc(-c3ccc(Cl)s3)on2)C1
	> 10	> 100	> 100	6.04	0.23	O=C(NC1CCN(c2ccncc2)CC1)c1cc2ccccc2n1Cc1cc(-c2ccc(Cl)s2)on1
0.106						O=C(NC1CCN(C2CCCCC2)CC1)c1cc2ccccc2n1Cc1cc(-c2ccc(Cl)s2)on1
	3.16	> 100	64	5.78	0.19	O=C(c1cc2ccccc2n1Cc1cc(-c2ccc(Cl)s2)on1)N1CCC(Nc2ccncc2)CC1
	> 10	> 100	> 100	30.7	1.55	CN1CCC(NC(=O)c2cc3ccccc3n2Cc2cc(-c3ccc(Cl)s3)on2)CC1
	> 10	> 100	> 100	9.02	0.37	CCN1CCC(NC(=O)c2cc3ccccc3n2Cc2cc(-c3ccc(Cl)s3)on2)CC1
0.012	> 10	> 100	> 100	6.2	0.37	O=C(NC1CN(c2ccncc2)C1)c1cc2ccccc2n1Cc1cc(-c2ccc(Cl)s2)on1
0.095						O=C(NC1CCN(C2CCOCC2)CC1)c1cc2ccccc2n1Cc1cc(-c2ccc(Cl)s2)on1
				15.6	1.56	CCCN1CCC(NC(=O)c2cc3ccccc3n2Cc2cc(-c3ccc(Cl)s3)on2)CC1
0.345						CC(C)CN1CC(NC(=O)c2cc3ccccc3n2Cc2cc(-c3ccc(Cl)s3)on2)C1
